Assay results reported in ChEMBL document CHEMBL1240411, “Synthesis and evaluation of anti-Toxoplasma gondii and antimicrobial activities of thiosemicarbazides, 4-thiazolidinones and 1,3,4-thiadiazoles” (Eur J Med Chem, 2010).
In brackets after ≈: the same amount, converted by molar mass.

How the values were obtained:
[1] = system: Toxoplasma gondii; assay: Antimicrobial activity against tachyzoites of Toxoplasma gondii RH infected in Vero cells assessed as reduction of infected cells at 1 mM after 24 hrs relative to control; format: functional; parameters: scale not given: the % may be the effect or the level left
Summary of the method: (§1)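 T. gondii RH tachyzoites were taken from mouse intraperitoneal passage. Vero cells were infected at 10:1 parasite:host for 1 h, PBS-washed, then held 24 h at 37 °C in medium 199 + 5% FCS. Compound exposure was 24 h at 37 °C. Cells were Bouin-fixed, Giemsa-stained and light-microscopy scored (≥400 cells) for % infected cells. Student's t-test, P<0.05. 13 assays in triplicate.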

[2] = Cytotoxicity against african green monkey Vero cells infected with tachyzoites of Toxoplasma gondii RH after 24 hrs; format: cell-based; conditions: chlorocebus sabaeus, read-out: LD50
Summary of the method: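 Vero cells were infected with RH tachyzoites (10:1, 1 h), washed and incubated 24 h. They were then exposed 24 h to compound over 0.01–10 mM, in triplicate. Viability was scored by trypan blue exclusion, and LD50 was obtained by non-linear regression.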

[3] = system: Toxoplasma gondii; assay: Antimicrobial activity against tachyzoites of Toxoplasma gondii RH infected in Vero cells assessed as reduction of infected cells at 0.1 mM after 24 hrs relative to control; format: functional; parameters: scale not given: the % may be the effect or the level left; summary of the method: as §1
[4] = system: Toxoplasma gondii; assay: Antimicrobial activity against tachyzoites of Toxoplasma gondii RH infected in Vero cells assessed as reduction of infected cells at 10 mM after 24 hrs relative to control; format: functional; parameters: scale not given: the % may be the effect or the level left; summary of the method: as §1
[5] = Cytotoxicity against african green monkey Vero cells after 24 hrs; format: cell-based; conditions: chlorocebus sabaeus, read-out: LD50
[6] = system: Toxoplasma gondii; assay: Antimicrobial activity against tachyzoites of Toxoplasma gondii RH infected in Vero cells assessed as reduction of infected cells after 24 hrs; format: functional; conditions: read-out: LD50 (the source's name)
Summary of the method: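 RH tachyzoites came from intraperitoneal passage in Swiss mice, harvested at 48 h. Vero cells were infected at a 10:1 parasite:host ratio for 1 h, washed with PBS and grown 24 h at 37 °C in medium 199 with 5% FCS. Compounds were then added at 0.1, 1 and 10 mM for 24 h. Cells were Bouin-fixed and Giemsa-stained, and at least 400 cells were counted by light microscopy. Mean ± SD, n = 3; Student's t-test.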

[7] = system: Staphylococcus aureus; assay: Antibacterial activity against Staphylococcus aureus UFPEDA 02 after 24 to 48 hrs by serial dilution method; format: functional
[8] = system: Bacillus subtilis; assay: Antibacterial activity against Bacillus subtilis UFPEDA 16 after 24 to 48 hrs by serial dilution method; format: functional
[9] = system: Aspergillus niger; assay: Antifungal activity against Aspergillus niger UFPEDA 2003 by disc diffusion method; format: functional
Summary of the method: (§2)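 Disc diffusion: discs holding known amounts of agent were laid on agar seeded with a standardized microbial suspension. DMSO discs (CH₂Cl₂ for ketoconazole tests) served as negative controls. Read-out was mean zone of inhibition (mm). Run in triplicate, repeated if results differed.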

[10] = system: Candida; assay: Antifungal activity against Candida sp. UFPEDA 2224 after 24 to 48 hrs by serial dilution method; format: functional
Summary of the method: (§3)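 Only compounds giving a disc-diffusion mean inhibition zone of at least 18 mm were carried to MIC. Nistatin and ketoconazole served as antifungal references.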

[11] = system: Candida albicans; assay: Antifungal activity against Candida albicans UFPEDA 1007 after 24 to 48 hrs by serial dilution method; format: functional; summary of the method: as §3
[12] = system: Bacillus subtilis; assay: Antibacterial activity against Bacillus subtilis UFPEDA 16 by disc diffusion method; format: functional; summary of the method: as §2
[13] = system: Staphylococcus aureus; assay: Antibacterial activity against Staphylococcus aureus UFPEDA 02 by disc diffusion method; format: functional; summary of the method: as §2
[14] = system: Escherichia coli; assay: Antibacterial activity against Escherichia coli UFPEDA 224 after 24 to 48 hrs by serial dilution method; format: functional
[15] = system: Mycolicibacterium smegmatis; assay: Antibacterial activity against Mycobacterium smegmatis UFPEDA 71 by disc diffusion method; format: functional; summary of the method: as §2
[16] = system: Mycolicibacterium smegmatis; assay: Antibacterial activity against Mycobacterium smegmatis UFPEDA 71 after 24 to 48 hrs by serial dilution method; format: functional
[17] = system: Escherichia coli; assay: Antibacterial activity against Escherichia coli UFPEDA 224 by disc diffusion method; format: functional; summary of the method: as §2
[18] = system: Candida; assay: Antifungal activity against Candida sp. UFPEDA 2224 by disc diffusion method; format: functional; summary of the method: as §2
[19] = system: Candida albicans; assay: Antifungal activity against Candida albicans UFPEDA 1007 by disc diffusion method; format: functional; summary of the method: as §2
[20] = system: Aspergillus niger; assay: Antifungal activity against Aspergillus niger UFPEDA 2003 after 24 to 48 hrs by serial dilution method; format: functional; summary of the method: as §3

| Compound | Activity [1] [%] | CC50 at 24 h [2] [µM] | Activity [3] [%] | Activity [4] [%] | CC50 at 24 h [5] [µM] | LC50 [6] [µM] | MIC [7] [µg/mL] | MIC [8] [µg/mL] | also measured |
| --- | --- | --- | --- | --- | --- | --- | --- | --- | --- |
| NC(=O)NO [HYDROXYUREA] | 4 | > 10000 | 53 | 1 | > 10000 | 500 | – | – | – |
| O=C(N[C@H](CO)[C@H](O)c1ccc([N+](=O)[O-])cc1)C(Cl)Cl [CHLORAMPHENICOL] | – | – | – | – | – | – | 35 (≈ 108 µM) | 30 (≈ 92.8 µM) | – |
| Cc1[nH]cnc1C(=O)N/N=C1\SC(CC(=O)O)C(=O)N1c1ccc(F)cc1 (stereo not drawn) | 22 | 1000 | 59 | 0 | 5000 | 100 | – | – | inhibition zone (IZ) [9]: 18 mm |
| COc1ccc(N2C(=O)C(CC(=O)O)S/C2=N\NC(=O)c2nc[nH]c2C)cc1 (stereo not drawn) | 17 | 1000 | 73 | 0 | 5000 | 500 | – | – | – |
| CC(=O)N1CCN(c2ccc(OCC3COC(Cn4ccnc4)(c4ccc(Cl)cc4Cl)O3)cc2)CC1 (stereo not drawn) [KETOCONAZOLE] | – | – | – | – | – | – | – | – | MIC [10]: 40 µg/mL (≈ 75.3 µM); MIC [11]: 25 µg/mL (≈ 47 µM) |
| Cc1[nH]cnc1C(=O)N/N=C1\SC(CC(=O)O)C(=O)N1c1ccccc1 (stereo not drawn) | 42 | 5000 | 69 | 0 | 5000 | 1500 | 250 (≈ 670 µM) | 270 (≈ 723 µM) | inhibition zone (IZ) [12]: 27 mm; inhibition zone (IZ) [13]: 19 mm |
| COc1ccc(NC(=S)NNC(=O)c2nc[nH]c2C)cc1 | 12 | 70 | 22 | 0 | 1000 | 60 | 210 (≈ 688 µM) | 160 (≈ 524 µM) | inhibition zone (IZ) [12]: 22 mm; inhibition zone (IZ) [13]: 19 mm |
| COc1ccc(Nc2nnc(-c3nc[nH]c3C)s2)cc1 | 14 | 100 | 28 | 0 | > 10000 | 50 | – | – | – |
| Cc1[nH]cnc1C(=O)NNC(=S)Nc1ccc(F)cc1 | 8 | 60 | 14 | 0 | 10000 | 50 | 190 (≈ 648 µM) | 130 (≈ 443 µM) | inhibition zone (IZ) [12]: 28 mm; MIC [14]: 250 µg/mL (≈ 852 µM); inhibition zone (IZ) [15]: 20 mm; inhibition zone (IZ) [13]: 20 mm; MIC [16]: 160 µg/mL (≈ 545 µM); inhibition zone (IZ) [17]: 21 mm |
| Nc1ccc(S(=O)(=O)Nc2ncccn2)cc1 [SULFADIAZINE] | 48 | > 10000 | 64 | 36 | > 10000 | 6000 | – | – | – |
| Cc1[nH]cnc1C(=O)N/N=C1\SC(CC(=O)O)C(=O)N1c1ccc(Cl)cc1 (stereo not drawn) | 51 | 1000 | 63 | 0.19 | > 10000 | 1500 | – | – | MIC [10]: 300 µg/mL (≈ 736 µM); MIC [11]: 280 µg/mL (≈ 687 µM); inhibition zone (IZ) [18]: 20 mm; inhibition zone (IZ) [19]: 20 mm |
| Cc1[nH]cnc1-c1nnc(Nc2ccccc2)s1 | 10 | 600 | 13 | 0.36 | > 10000 | 50 | – | – | – |
| CO[C@H]1/C=C/O[C@@]2(C)Oc3c(C)c(O)c4c(O)c(c(/C=N/N5CCN(C)CC5)c(O)c4c3C2=O)NC(=O)/C(C)=C\C=C\[C@H](C)[C@H](O)[C@@H](C)[C@@H](O)[C@@H](C)[C@H](OC(C)=O)[C@@H]1C [RIFAMPIN] | – | – | – | – | – | – | – | – | MIC [16]: 55 µg/mL (≈ 66.8 µM) |
| Cc1[nH]cnc1-c1nnc(Nc2ccc(F)cc2)s1 | 6 | 70 | 22 | 3 | > 10000 | 50 | – | – | – |
| Cc1[nH]cnc1C(=O)NNC(=S)Nc1ccccc1 | 6 | 50 | 18 | 0 | 1000 | 50 | 190 (≈ 690 µM) | 140 (≈ 508 µM) | inhibition zone (IZ) [12]: 27 mm; inhibition zone (IZ) [13]: 18 mm |
| Cc1[nH]cnc1C(=O)NNC(=S)Nc1ccc(Cl)cc1 | 8 | 60 | 11 | 1 | > 10000 | 60 | 190 (≈ 613 µM) | 130 (≈ 420 µM) | inhibition zone (IZ) [12]: 29 mm; inhibition zone (IZ) [15]: 21 mm; inhibition zone (IZ) [13]: 25 mm; MIC [16]: 150 µg/mL (≈ 484 µM) |
| Cc1[nH]cnc1-c1nnc(Nc2ccc(Cl)cc2)s1 | 8 | 80 | 12 | 1 | > 10000 | 50 | – | – | – |
| NYSTATIN | – | – | – | – | – | – | – | – | MIC [20]: 50 µg/mL; MIC [10]: 50 µg/mL; MIC [11]: 50 µg/mL |
